ChEMBL document CHEMBL4765271, “Design, synthesis and biological evaluation of 2,3-dihydro-5,6-dimethoxy-1H-inden-1-one and piperazinium salt hybrid derivatives as hAChE and hBuChE enzyme inhibitors” (Eur J Med Chem, 2020)
pIC50, pKi: −log10 of the molar value. Active and inactive are the calls of the source. The rule behind the calls is not given here.

Tests used:
Homo sapiens = organism: Homo sapiens; assay: Selectivity ratio of IC50 for human erythrocyte AChE to IC50 for human plasma BuChE
Method in brief: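 Ellman assay used cholinesterases from human blood. Inhibitor at five concentrations was pre-incubated 5 min at 37 °C in phosphate buffer pH 8 with DTNB (3.5 mM stock) and acetylthiocholine iodide substrate (7 mM stock). The reaction was started with enzyme and read as absorbance increase at 412 nm. Each run was done twice. The ratio is derived from the AChE and BuChE IC50 values.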

Acetylcholinesterase [1] = biological target: T1, Acetylcholinesterase (Homo sapiens, UniProt P22303); assay: Inhibition of human erythrocyte AChE using acetylthiocholine as substrate measured after 5 mins by Ellman's method
T1 sequence (P22303 whole entry): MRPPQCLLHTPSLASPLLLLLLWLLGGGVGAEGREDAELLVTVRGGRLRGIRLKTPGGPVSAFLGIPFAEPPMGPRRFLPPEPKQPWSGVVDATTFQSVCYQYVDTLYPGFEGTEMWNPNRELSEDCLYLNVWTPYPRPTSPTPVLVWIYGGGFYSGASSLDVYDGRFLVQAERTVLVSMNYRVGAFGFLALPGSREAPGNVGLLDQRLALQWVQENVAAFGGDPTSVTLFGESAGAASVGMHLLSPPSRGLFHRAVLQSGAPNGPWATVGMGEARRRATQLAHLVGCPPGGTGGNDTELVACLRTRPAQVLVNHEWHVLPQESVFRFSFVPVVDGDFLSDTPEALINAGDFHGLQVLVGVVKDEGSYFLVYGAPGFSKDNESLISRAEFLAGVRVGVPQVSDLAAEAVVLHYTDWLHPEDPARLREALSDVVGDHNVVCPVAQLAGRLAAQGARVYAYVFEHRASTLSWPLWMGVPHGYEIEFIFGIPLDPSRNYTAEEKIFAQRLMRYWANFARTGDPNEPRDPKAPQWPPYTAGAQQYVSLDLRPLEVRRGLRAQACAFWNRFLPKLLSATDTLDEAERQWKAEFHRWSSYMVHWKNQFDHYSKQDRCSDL

Cholinesterase [2] = biological target: T2, Cholinesterase (Homo sapiens, UniProt P06276); assay: Inhibition of human plasma BuChE using butyrylthiocholine as substrate measured after 5 mins by Ellman's method
T2 sequence (P06276 whole entry): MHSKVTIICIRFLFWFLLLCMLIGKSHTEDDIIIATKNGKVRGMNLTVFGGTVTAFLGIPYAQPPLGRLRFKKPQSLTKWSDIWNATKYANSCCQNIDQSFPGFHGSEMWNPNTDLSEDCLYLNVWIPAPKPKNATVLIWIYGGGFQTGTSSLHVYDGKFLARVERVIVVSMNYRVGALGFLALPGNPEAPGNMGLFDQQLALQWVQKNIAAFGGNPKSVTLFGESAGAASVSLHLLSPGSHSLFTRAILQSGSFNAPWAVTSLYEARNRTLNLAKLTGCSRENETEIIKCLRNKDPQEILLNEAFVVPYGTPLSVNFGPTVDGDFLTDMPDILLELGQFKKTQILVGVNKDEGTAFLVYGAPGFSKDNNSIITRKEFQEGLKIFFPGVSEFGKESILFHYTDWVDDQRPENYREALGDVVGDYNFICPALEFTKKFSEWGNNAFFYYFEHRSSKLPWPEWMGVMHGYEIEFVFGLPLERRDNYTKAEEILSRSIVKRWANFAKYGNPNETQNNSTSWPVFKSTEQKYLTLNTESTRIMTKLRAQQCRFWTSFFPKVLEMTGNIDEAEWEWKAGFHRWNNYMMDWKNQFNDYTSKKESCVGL

PC-12 [3] = assay: Antioxidant activity in amyloid beta (1 to 42)-induced oxidative stress in rat PC-12 cells assessed as reduction in ROS formation by measuring DCF fluorescence intensity at 1 uM measured after 24 hrs by DCFH-DA staining based fluorescence spectrophotometric assay (reference value: 51 +/- 11); type: functional
SH-SY5Y = assay: Cytotoxicity against human SH-SY5Y cells measured after 48 hrs by MTT assay; type: ADME, cell-based
PC-12 [4] = assay: Antioxidant activity in amyloid beta (1 to 42)-induced oxidative stress in rat PC-12 cells assessed as reduction in ROS formation by measuring apoptotic index at 10 uM measured after 24 hrs by DAPI staining based TUNEL assay (reference value: 60 +/- 10); type: functional
PC-12 [5] = assay: Cytoprotective activity against amyloid beta (1 to 42)-induced toxicity in rat PC-12 cells assessed as decrease in LDH level by spectrophotometric assay; type: functional, cell-based
Method in brief: (§1)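 PC12 cells exposed to 5 μM Aβ(1-42) in serum-free DMEM 24 h at 37 °C, then compound (1 or 10 μM) added for 24 h. LDH in culture medium measured as rate of NADH oxidation (pyruvate→lactate), read as absorbance decrease at 340 nm. Expressed as leakage into medium relative to total LDH.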

PC-12 [6] = assay: Antioxidant activity in amyloid beta (1 to 42)-induced oxidative stress in rat PC-12 cells assessed as reduction in ROS formation measured after 24 hrs by DAPI staining based TUNEL assay; type: functional, cell-based
Method in brief: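 Aβ(1-42) (5 μM) treated PC12 cells, with compound at 1 or 10 μM, fixed in 4% paraformaldehyde (1 h), blocked with […], then permeabilized with 0.1% Triton X-100/0.1% sodium citrate on ice. TUNEL reaction 60 min at 37 °C, DAPI nuclear counterstain, imaged by fluorescence/confocal microscopy.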

PC-12 [7] = assay: Cytoprotective activity against amyloid beta (1 to 42)-induced toxicity in rat PC-12 cells assessed as decrease in MDA level at 1 to 10 uM measured after 8 hrs by TBARS assay relative to control; type: functional; parameters: scale not given: the % may be the effect or the level left; settings: dose 1-10 µM
Method in brief: (§2)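 Cells seeded in six-well plates, exposed to 5 μM Aβ(1-42) with or without compound (1 or 10 μM) for 8 h. They were collected and sonicated on ice, then lysed with SDS. TBA reagent added and heated at 95 °C for 45-60 min. MDA read by TBARS absorbance at 535 nm.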

PC-12 [8] = assay: Antiinflammatory activity in amyloid beta (1 to 42)-induced cytokine production in rat PC-12 cells assessed as decrease in TNFalpha mRNA level by SYBR green dye based RT-PCR analysis; type: functional, cell-based
Method in brief: (§3)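 PC12 cells (7-day cultures, DMEM with 7% FBS, 7% horse serum) exposed to 5 μM Aβ(1-42) in serum-free DMEM for 24 h at 37 °C, 5% CO2, then compound at 1 or 10 μM for 24 h. Total RNA isolated, reverse transcribed, and IL-1β and TNF-α mRNA quantified by SYBR Green real-time PCR; 2^-ΔΔCT method relative to β-actin.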

PC-12 [9] = assay: Antiinflammatory activity in amyloid beta (1 to 42)-induced cytokine production in rat PC-12 cells assessed as decrease in IL-1beta mRNA level by SYBR green dye based RT-PCR analysis; type: functional, cell-based; method in brief: as §3
HFF = assay: Cytotoxicity against HFF cells assessed as reduction in cell viability incubated for 48 hrs by MTT assay; type: ADME, cell-based; settings: Homo sapiens
PC-12 [10] = assay: Cytoprotective activity against amyloid beta (1 to 42)-induced toxicity in rat PC-12 cells assessed as decrease in LDH level at 10 uM by spectrophotometric assay relative to control; type: functional; parameters: scale not given: the % may be the effect or the level left; method in brief: as §1
PC-12 [11] = assay: Antioxidant activity in amyloid beta (1 to 42)-induced oxidative stress in rat PC-12 cells assessed as reduction in ROS formation by measuring apoptotic index at 1 uM measured after 24 hrs by DAPI staining based TUNEL assay (reference value: 60 +/- 10); type: functional
PC-12 [12] = assay: Antioxidant activity in amyloid beta (1 to 42)-induced oxidative stress in rat PC-12 cells assessed as reduction in ROS formation by measuring DCF fluorescence intensity at 10 uM measured after 24 hrs by DCFH-DA staining based fluorescence spectrophotometric assay (reference value: 51 +/- 11); type: functional
Acetylcholinesterase [13] = biological target: T1, Acetylcholinesterase; assay: Mixed type inhibition of human erythrocyte AChE using varying levels of acetylthiocholine iodide as substrate by Lineweaver-Burk plot analysis
PC-12 [14] = assay: Antioxidant activity in amyloid beta (1 to 42)-induced oxidative stress in rat PC-12 cells assessed as increase in TAC level at 1 to 10 uM in presence of ABTS by spectrophotometric assay; type: functional, cell-based; settings: dose 1-10 µM
Method in brief: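 Total antioxidant capacity measured with the ABTS/myoglobin method: 10 mM PBS pH 7.2, myoglobin, ABTS (300 μM final) and diluted sample or Trolox held 3 min at 25 °C. The reaction was started and absorbance read at 450 nm for 5 min at 25 °C. Cells were treated with 5 μM Aβ(1-42) with or without compound.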

MCF7 = assay: Cytotoxicity against human MCF7 cells after 48 hrs by MTT assay; type: ADME, cell-based; settings: MCF7, 48 h
PC-12 [15] = assay: Cytoprotective activity against amyloid beta (1 to 42)-induced toxicity in rat PC-12 cells assessed as decrease in LDH level at 1 uM by spectrophotometric assay relative to control; type: functional; parameters: scale not given: the % may be the effect or the level left; method in brief: as §1
Cholinesterase [16] = biological target: T2, Cholinesterase; assay: Non competitive inhibition of human plasma BuChE using varying levels of butyrylthiocholine iodide as substrate by Lineweaver-Burk plot analysis
PC-12 [17] = assay: Cytoprotective activity against amyloid beta (1 to 42)-induced toxicity in rat PC-12 cells assessed as decrease in MDA level measured after 8 hrs by TBARS assay; type: functional, cell-based; method in brief: as §2
PC-12 [18] = assay: Antioxidant activity in amyloid beta (1 to 42)-induced oxidative stress in rat PC-12 cells assessed as reduction in ROS formation measured after 24 hrs by DCFH-DA staining based fluorescence spectrophotometric assay; type: functional, cell-based
Method in brief: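 Intracellular ROS: PC12 cells given 5 μM Aβ(1-42) with or without compound (1 or 10 μM), then loaded with 10 μM DCFH-DA for 5 min at room temperature. DCF fluorescence read at ex 485/em 530 nm, with DAPI counterstain (ex 358/em 461) for microscopy.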

PC-12 [19] = assay: Protection against amyloid beta (1 to 42)-induced toxicity in rat PC-12 cells assessed as increase in cell viability measured after 24 hrs by transmission electron microscopy; type: functional, cell-based
Method in brief: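 PC12 cells incubated with 5 μM Aβ(1-42), with or without compound at 1 or 10 μM, at 37 °C for 24 h. Cell morphology and viability were compared by transmission electron microscopy.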

Cholinesterase [20] = biological target: T2, Cholinesterase; assay: Inhibition of human plasma BuChE at 100 uM using butyrylthiocholine as substrate measured after 5 mins by Ellman's method relative to control
Method in brief: (§4)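 Ellman spectrophotometric assay using cholinesterases from human blood. The 1 ml medium held pH 8 phosphate buffer, DTNB (3.5 mM stock), thiocholine substrate (7 mM stock) and inhibitor. It was preincubated 5 min at 37 °C, then started by adding enzyme. Absorbance increase was read at 412 nm over 5 min intervals against control cuvettes. Each experiment was run twice.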

Acetylcholinesterase [21] = biological target: T1, Acetylcholinesterase; assay: Inhibition of human erythrocyte AChE at 100 uM using acetylthiocholine as substrate measured after 5 mins by Ellman's method relative to control; method in brief: as §4
Acetylcholinesterase [22] = biological target: T1, Acetylcholinesterase; assay: Non competitive inhibition of human erythrocyte AChE using varying levels of acetylthiocholine iodide as substrate by Lineweaver-Burk plot analysis
Acetylcholinesterase [23] = biological target: T1, Acetylcholinesterase

SMILES: COc1cc2c(cc1OC)C(=O)/C(=C/c1ccc(N3CC[N+](C)(CCO)CC3)cc1)C2
- Ratio IC50 (Homo sapiens): 0.17
- pIC50 (Acetylcholinesterase [1]): 5.96
- pIC50 (Cholinesterase [2]): 5.19

SMILES: COc1cc2c(cc1OC)C(=O)/C(=C/c1ccc(N3CC[N+](C)(Cc4cccc(Cl)c4)CC3)cc1)C2.[Br-]
- Flu intensity (PC-12 [3]): 51
- pIC50 (SH-SY5Y): 5.91
- Activity_index (PC-12 [4]): 35
- Activity (PC-12 [5]): Dose-dependent effect
- Activity (PC-12 [6]): Dose-dependent effect
- Activity (PC-12 [7]): 40.4%
- Activity (PC-12 [8]): Dose-dependent effect
- Ratio IC50 (Homo sapiens): 0.74
- pIC50 (Acetylcholinesterase [1]): 6.49
- Activity (PC-12 [9]): Dose-dependent effect
- pIC50 (HFF): 5.70
- Activity (PC-12 [10]): 27.5%
- Activity_index (PC-12 [11]): 50
- Flu intensity (PC-12 [12]): 38
- pKi (Acetylcholinesterase [13]): 6.00
- Kinact (Acetylcholinesterase [13]): 0.5 µM
- Activity (PC-12 [14]): Active
- pIC50 (MCF7): 5.82
- Activity (PC-12 [15]): 16.6%
- pKi (Cholinesterase [16]): 6.30
- Activity (PC-12 [17]): Dose-dependent effect
- pIC50 (Cholinesterase [2]): 6.37
- Activity (PC-12 [18]): Dose-dependent effect
- Activity (PC-12 [19]): Dose-dependent effect

SMILES: CCC[N+]1(C)CCN(c2ccc(/C=C3\Cc4cc(OC)c(OC)cc4C3=O)cc2)CC1
- Ratio IC50 (Homo sapiens): 0.11
- pIC50 (Acetylcholinesterase [1]): 5.67
- pIC50 (Cholinesterase [2]): 4.70

SMILES: CCCCCC[N+]1(C)CCN(c2ccc(/C=C3\Cc4cc(OC)c(OC)cc4C3=O)cc2)CC1
- Ratio IC50 (Homo sapiens): 1.18
- pIC50 (Acetylcholinesterase [1]): 5.37
- pIC50 (Cholinesterase [2]): 5.44

SMILES: COc1cc2c(cc1OC)C(=O)/C(=C/c1ccc(OCCCCBr)cc1)C2
- inhibition (Cholinesterase [20]): 0%
- inhibition (Acetylcholinesterase [21]): 27.8%

SMILES: COc1cc2c(cc1OC)C(=O)/C(=C/c1ccc(OCCBr)cc1)C2
- inhibition (Cholinesterase [20]): 5.16%
- inhibition (Acetylcholinesterase [21]): 6.16%

SMILES: COc1cc2c(cc1OC)C(=O)/C(=C/c1ccc(N3CC[N+](C)(Cc4ccccc4Br)CC3)cc1)C2
- Ratio IC50 (Homo sapiens): 0.38
- pIC50 (Acetylcholinesterase [1]): 6.27
- pIC50 (Cholinesterase [2]): 5.85

SMILES: COc1cc2c(cc1OC)C(=O)/C(=C/c1ccc(N3CC[N+](C)(Cc4ccccc4)CC3)cc1)C2
- pIC50 (SH-SY5Y): 5.89
- Ratio IC50 (Homo sapiens): 0.86
- pIC50 (Acetylcholinesterase [1]): 6.43
- pKi (Acetylcholinesterase [22]): 6.30
- pIC50 (HFF): 5.62
- Kinact (Acetylcholinesterase [23]): 0.5 µM
- pIC50 (MCF7): 5.92
- pKi (Cholinesterase [16]): 6.40
- pIC50 (Cholinesterase [2]): 6.37

SMILES: CCCCC[N+]1(C)CCN(c2ccc(/C=C3\Cc4cc(OC)c(OC)cc4C3=O)cc2)CC1
- Ratio IC50 (Homo sapiens): 0.17
- pIC50 (Acetylcholinesterase [1]): 6.27
- pIC50 (Cholinesterase [2]): 5.49

SMILES: CCCC[N+]1(C)CCN(c2ccc(/C=C3\Cc4cc(OC)c(OC)cc4C3=O)cc2)CC1
- Ratio IC50 (Homo sapiens): 0.02
- pIC50 (Acetylcholinesterase [1]): 6.27
- pIC50 (Cholinesterase [2]): 4.67

SMILES: COc1cc2c(cc1OC)C(=O)/C(=C/c1ccc(N3CCN(C)CC3)cc1)C2
- inhibition (Cholinesterase [20]): 23.9%
- pIC50 (Acetylcholinesterase [1]): 6.49

SMILES: COc1cc2c(cc1OC)C(=O)/C(=C/c1ccc(N3CC[N+](C)(Cc4ccccn4)CC3)cc1)C2
- Ratio IC50 (Homo sapiens): 0.12
- pIC50 (Acetylcholinesterase [1]): 6.42
- pIC50 (Cholinesterase [2]): 5.49

SMILES: C=CC[N+]1(C)CCN(c2ccc(/C=C3\Cc4cc(OC)c(OC)cc4C3=O)cc2)CC1
- Ratio IC50 (Homo sapiens): 0.02
- pIC50 (Acetylcholinesterase [1]): 6.37
- pIC50 (Cholinesterase [2]): 4.60

SMILES: COc1cc2c(cc1OC)C(=O)/C(=C/c1ccc(N3CC[N+](C)(Cc4ccccc4Cl)CC3)cc1)C2
- Ratio IC50 (Homo sapiens): 0.22
- pIC50 (Acetylcholinesterase [1]): 6.32
- pIC50 (Cholinesterase [2]): 5.67

SMILES: COc1cc2c(cc1OC)C(=O)/C(=C/c1ccc(N3CC[N+](C)(Cc4ccc(Br)cc4)CC3)cc1)C2
- Ratio IC50 (Homo sapiens): 0.55
- pIC50 (Acetylcholinesterase [1]): 5.59
- pIC50 (Cholinesterase [2]): 5.34

SMILES: COc1cc2c(cc1OC)C(=O)/C(=C/c1ccc(N3CC[N+](C)(Cc4cccc(Br)c4)CC3)cc1)C2
- Ratio IC50 (Homo sapiens): 3.06
- pIC50 (Acetylcholinesterase [1]): 5.70
- pIC50 (Cholinesterase [2]): 6.19
